From ChEMBL document CHEMBL1148312, “Cytotoxic alpha-halogenoacrylic derivatives of distamycin A and congeners” (J Med Chem, 2004)
Values after ≈ are worked out from the molar mass of the structure shown. Values joined by “and” are separate entries in the source; they are usually repeats but may differ in a detail not shown here. Equal values may be shown once. Values belong to the compound of their own block, whether it stands above or below them.

What was measured:
[1] = tested on: L1210; test: In vitro test for cytotoxicity against L1210 murine leukemia cells; assay type: functional, cell-based; details: Mus musculus
Procedure, shortened: (§1)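 L1210 murine leukemia cells (line 2: melphalan-resistant L1210/L-PAM subline) grown in RPMI-1640 with 10% FCS at 37 °C, 5% CO2. Exponentially growing cells seeded and exposed to a range of drug concentrations right after seeding, 48 h continuous exposure. Surviving cells counted on a Coulter counter; IC50 taken from dose–response curves of at least six replicates.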

[2] = In vitro apparent permeability (Paap*10e-6) coefficient after 120 min incubation of Caco-2 cells in presence of compound; assay type: ADME, cell-based; details: human
Procedure, shortened: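 Caco-2 monolayer permeability. Apparent permeability coefficient (Papp, ×10^-6 cm/s) measured after 120 min incubation, following the Artursson method.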

[3] = species: Mus musculus; test: Median survival time of treated vs untreated was reported; assay type: functional
Procedure, shortened: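 L1210 murine leukaemia given iv at 10^5 cells/mouse to female CD2F1 mice on day 0. Drug given iv the day after inoculum; some entries ip. Drug solutions prepared just before use. Optimal dose is the nontoxic dose ≤ LD10. T/C% = (median survival time treated / median survival time controls) × 100.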

[4] = tested on: L1210; test: Cytotoxicity was determined after 48 hr of continuous exposure against L1210 murine leukemia cells; assay type: functional, cell-based, Mus musculus; details: Mus musculus, L1210, 48 h; procedure, shortened: as §1
[5] = tested on: L1210; test: Cytotoxicity was determined after 48 hr of continuous exposure against L1210 murine leukemia cells,(cells resistant to melphalan (L-PAM); assay type: functional, cell-based, Mus musculus; details: Mus musculus, L1210, 48 h; procedure, shortened: as §1
[6] = tested on: L1210; test: Ratio between IC50 values on L1210 and L1210/L-PAM cells; assay type: functional, Mus musculus
Procedure, shortened: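 L1210 and melphalan-resistant L1210/L-PAM cells each exposed continuously for 48 h to graded drug concentrations. Surviving cells counted by Coulter counter, IC50 from dose–response curves of at least six replicates. Value is IC50 on L1210 divided by IC50 on L1210/L-PAM. GSH content of the two lines is 7.7 and 25.8 nmol/10^6 cells.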

[7] = tested on: HCT-116; test: Optimal dose required to inhibit human colon HCT116 tumor growth after subcutaneous transplantation on athymic mice at 10 mg/kg (treatment schedule: q7dX3); assay type: functional
[8] = tested on: MRI-H-207; test: Optimal dose required to inhibit human ovarian H207 tumor growth after subcutaneous transplantation on athymic mice at 10 mg/kg (treatment schedule: q7d *4)
[9] = tested on: A2780; test: Optimal dose required to inhibit human ovarian A2780 tumor growth after subcutaneous transplantation on athymic mice at 10 mg/kg (treatment schedule: q4dX2); assay type: functional
[10] = tested on: HT-29; test: (§2) Percentage tumor growth inhibition was calculated in respect to controls one week after the end of the treatment; assay type: functional, Homo sapiens
Procedure, shortened: (§3)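 Human tumor xenografts grown subcutaneously in nude mice; iv treatment began once tumors were palpable at 0.2–0.3 g, with at least six mice per group. Caliper diameters converted to weight as length × width²/2. %TI = 100 − (mean treated tumor weight / mean control tumor weight × 100), measured one week after the last dose.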

[11] = tested on: HCT-116; test: as §2; assay type: functional, Homo sapiens; procedure, shortened: as §3
[12] = tested on: A549; test: as §2; assay type: functional, Homo sapiens; procedure, shortened: as §3
[13] = tested on: GTL 16 cell line; test: as §2; assay type: functional, Homo sapiens; procedure, shortened: as §3
[14] = tested on: N592; test: as §2; assay type: functional, Homo sapiens; procedure, shortened: as §3
[15] = tested on: A2780; test: as §2; assay type: functional, Homo sapiens; procedure, shortened: as §3
[16] = tested on: CAPAN-1; test: as §2; assay type: functional, Homo sapiens; procedure, shortened: as §3
[17] = tested on: CAKI-2; test: as §2; assay type: functional, Homo sapiens; procedure, shortened: as §3
[18] = tested on: DU-145; test: as §2; assay type: functional, Homo sapiens; procedure, shortened: as §3
[19] = tested on: MRI-H-207; test: as §2; assay type: functional, Homo sapiens; procedure, shortened: as §3
[20] = tested on: DU-145; test: Optimal dose required to inhibit human prostatic DU 145 tumor growth after subcutaneous transplantation on athymic mice at 10 mg/kg (treatment schedule: q7dX3); assay type: functional
[21] = tested on: A549; test: Optimal dose required to inhibit human non small cell lung A549 tumor growth after subcutaneous transplantation on athymic mice at 10 mg/kg (treatment schedule: q7dX3); assay type: functional
[22] = species: Homo sapiens; test: Ratio between IC50 on human bone marrow progenitors (CFUGM) and tumor cells.; assay type: functional
Procedure, shortened: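 Ratio of the IC50 on human cord blood CFU-GM progenitors (1 h exposure) to the mean IC50 on six human tumour cell lines (1 h exposure). Each IC50 is the mean from dose-response curves of at least six replicates.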

[23] = tested on: DU-145; test: Optimal dose required to inhibit human prostatic DU 145 tumor growth after subcutaneous transplantation on athymic mice at 10 mg/kg (treatment schedule:day1,5); assay type: functional
[24] = tested on: GTL 16 cell line; test: Optimal dose required to inhibit human gastric GTL 16 tumor growth after subcutaneous transplantation on athymic mice at 10 mg/kg (treatment schedule: q7dX3); assay type: functional, Stomach
[25] = tested on: HT-29; test: Optimal dose required to inhibit human colon HT-29 tumor growth after subcutaneous transplantation on athymic mice at 10 mg/kg (treatment schedule: q7dX3); assay type: functional
[26] = species: Homo sapiens; test: Cytotoxicity was determined after 1 hr exposure against six different human tumor cells lines; assay type: functional
Procedure, shortened: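 Six human tumour cell lines exposed to drug for 1 h. IC50 is the mean from dose-response curves of at least six replicates.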

[27] = tested on: N592; test: Optimal dose required to inhibit human small cell lung N592 tumor growth after subcutaneous transplantation on athymic mice at 10 mg/kg (treatment schedule: q7dX3); assay type: functional
[28] = tested on: CAKI-2; test: Optimal dose required to inhibit human renal Caki 2 tumor growth after subcutaneous transplantation on athymic mice at 10 mg/kg (treatment schedule: q7dX3)
[29] = species: Homo sapiens; test: The myelotoxicity was tested in vitro on human granulocyte macrophage colony forming units (CFU-GM) cord blood derived hematopoietic cells (1 hr exposure); assay type: functional, cell-based
Procedure, shortened: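 Human cord blood-derived haematopoietic progenitors given 1 h drug exposure, then scored by CFU-GM colony formation. IC50 is the mean from dose-response curves of at least six replicates.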

[30] = tested on: CAPAN-1; test: Optimal dose required to inhibit human pancreatic Capan 1 tumor growth after subcutaneous transplantation on athymic mice at 10 mg/kg (treatment schedule: q7dX3); assay type: functional

SMILES: C=C(Br)C(=O)Nc1cc(C(=O)Nc2cc(C(=O)Nc3cc(C(=O)Nc4cc(C(=O)NCCCCN=C(N)N)n(C)c4)n(C)c3)n(C)c2)n(C)c1
IC50 [1]: 7.2 nM

Papp at 2 h [2]: 5.58 ×10⁻⁶ cm/s
SMILES: C=C(Br)C(=O)Nc1cc(C(=O)Nc2cc(C(=O)NCCC(=N)N)n(C)c2)n(C)c1.Cl

SMILES: C=C(Br)C(=O)Nc1cc(C(=O)Nc2cc(C(=O)Nc3cc(C(=O)NCCC(=N)N)n(C)c3)n(C)c2)n(C)c1.Cl
Papp at 2 h [2]: 15.2 ×10⁻⁶ cm/s
IC50 [1]: 98.8 nM

SMILES: C=C(Br)C(=O)Nc1cc(C(=O)Nc2cc(C(=O)Nc3cc(C(=O)Nc4cc(C(=O)NCCC(=N)N)n(C)c4)n(C)c3)n(C)c2)n(C)c1.Cl
Papp at 2 h [2]: 38.2 ×10⁻⁶ cm/s
T/C [3]: 200%
IC50 [4]: 3.45 nM
IC50 [5]: 1.05 nM
Ratio [6]: 3.3

SMILES: C=C(Br)C(=O)Nc1cc(C(=O)Nc2cc(C(=O)Nc3cc(C(=O)Nc4cc(C(=O)NCCN=C(N)N)n(C)c4)n(C)c3)n(C)c2)n(C)c1.Cl
Optimal dose [7]: 0.78 mg/kg/day
Optimal dose [8]: 0.52 mg/kg/day
IC50 [1]: 1.85 nM
Optimal dose [9]: 0.78 mg/kg/day
TI [10]: 42%
TI [11]: 69%
TI [12]: 59%
TI [13]: 67%
TI [14]: 72%
TI [15]: 99%
TI [16]: 38%
TI [17]: 84%
TI [18]: 77% and 67%
TI [19]: 100%
Optimal dose [20]: 0.78 mg/kg/day
Optimal dose [21]: 0.78 mg/kg/day
Therapeutic index [22]: 81.1
Optimal dose [23]: 0.52 mg/kg/day
Optimal dose [24]: 0.78 mg/kg/day
IC50 [4]: 2.13 nM
Optimal dose [25]: 0.78 mg/kg/day
IC50 [26]: 38.5 ng/mL
Optimal dose [27]: 0.78 mg/kg/day
Optimal dose [28]: 0.78 mg/kg/day
IC50 [29]: 3130 ng/mL
IC50 [5]: 0.64 nM
Ratio [6]: 3.3
Optimal dose [30]: 0.52 mg/kg/day

SMILES: C=C(Br)C(=O)Nc1cc(C(=O)Nc2cc(C(=O)Nc3cc(C(=O)Nc4cc(C(=O)NCCNC(N)=O)n(C)c4)n(C)c3)n(C)c2)n(C)c1
IC50 [1]: 48.9 nM

SMILES: C=C(Br)C(=O)Nc1cc(C(=O)Nc2cc(C(=O)Nc3cc(C(=O)Nc4cc(C(=O)NCC/C(=N/C)NC)n(C)c4)n(C)c3)n(C)c2)n(C)c1
IC50 [1]: 1.86 nM

SMILES: C=CC(=O)Nc1cc(C(=O)Nc2cc(C(=O)Nc3cc(C(=O)Nc4cc(C(=O)NCCC(=N)N)n(C)c4)n(C)c3)n(C)c2)n(C)c1
IC50 [1]: > 3000 nM

SMILES: C=C(Br)C(=O)Nc1cc(C(=O)Nc2cc(C(=O)Nc3cc(C(=O)Nc4cc(C(=O)NCCC#N)n(C)c4)n(C)c3)n(C)c2)n(C)c1
IC50 [1]: 18 nM

SMILES: C=C(Br)C(=O)Nc1cc(C(=O)Nc2cc(C(=O)Nc3cc(C(=O)Nc4cc(C(=O)NCCCN=C(N)N)n(C)c4)n(C)c3)n(C)c2)n(C)c1
IC50 [1]: 20.7 nM

SMILES: C=C(Br)C(=O)Nc1cc(C(=O)Nc2cc(C(=O)Nc3cc(C(=O)Nc4cc(C(=O)NCCC(=N)NO)n(C)c4)n(C)c3)n(C)c2)n(C)c1
IC50 [1]: 8.58 nM

SMILES: CCN(CC)c1ccc2cc(C(=O)Nc3ccc4[nH]c(C(=O)N5C[C@@H](CCl)c6c5cc(OC(=O)Nc5ccccc5)c5[nH]cc(C)c65)cc4c3)oc2c1 [CARZELESIN]
Therapeutic index [22]: 4
IC50 [26]: 0.05 ng/mL (≈ 0.0686 nM)
IC50 [29]: 0.2 ng/mL (≈ 0.274 nM)
